High-throughput results as filed in PubChem BioAssay.
UCH37 inh: inhibitors of human deubiquitinating enzyme UCH37; Q9Y5K5; purified proteasome/UCH37, Ub-AMC cleavage fluorescence; inhibition, % (test concentration not listed); actives 0.33% (n = 330,000); AID 588478;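 active means mean inhibition over replicate wells above about 20%, limit read from the data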;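 further: 0% = compound-free wells with enzyme and 100% = wells lacking proteasome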
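Material: Human UCH37 enzyme supplied as purified proteasome complex | Schedule: 30 min preincubation with enzyme, 25 min cleavage at room temperature | Detection: AMC fluorescence 355/460 nm | Measure: % inhibition of Ub-AMC cleavage fluorescence | Controls: Wells without proteasome as full block, compound-free enzyme plus substrate as uninhibited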
CTSL1 counter: cathepsin L1 inhibition, PFM18AAP counter-screen | recombinant F. hepatica cathepsin L1, Z-Leu-Arg-MCA fluorescence | inhibition, % at 5.96 µM | actives 0.49% (n = 300,000);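 active means inhibition above the mean of all tested compounds plus 3 SD, set per screening campaign, cut at about 17% in these data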;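 further: 0% = plate median of test compound wells and 100% = 1 µM Z-Phe-Ala-diazomethylketone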
HKDC1 inhibitor: blocks human hexokinase HKDC1 activity | inhibition, % at 20 µM | actives 0.16% (n = 340,000) | recombinant HKDC1, G6PDH/diaphorase resazurin coupled fluorescence | Q2TB90;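 active means inhibition above about 35% when tested at 20 µM, limit read from the data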;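 further: plate controls were DMSO wells with enzyme for no effect and DMSO wells lacking enzyme for full effect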
Target sequence (Q2TB90 whole entry, looked up): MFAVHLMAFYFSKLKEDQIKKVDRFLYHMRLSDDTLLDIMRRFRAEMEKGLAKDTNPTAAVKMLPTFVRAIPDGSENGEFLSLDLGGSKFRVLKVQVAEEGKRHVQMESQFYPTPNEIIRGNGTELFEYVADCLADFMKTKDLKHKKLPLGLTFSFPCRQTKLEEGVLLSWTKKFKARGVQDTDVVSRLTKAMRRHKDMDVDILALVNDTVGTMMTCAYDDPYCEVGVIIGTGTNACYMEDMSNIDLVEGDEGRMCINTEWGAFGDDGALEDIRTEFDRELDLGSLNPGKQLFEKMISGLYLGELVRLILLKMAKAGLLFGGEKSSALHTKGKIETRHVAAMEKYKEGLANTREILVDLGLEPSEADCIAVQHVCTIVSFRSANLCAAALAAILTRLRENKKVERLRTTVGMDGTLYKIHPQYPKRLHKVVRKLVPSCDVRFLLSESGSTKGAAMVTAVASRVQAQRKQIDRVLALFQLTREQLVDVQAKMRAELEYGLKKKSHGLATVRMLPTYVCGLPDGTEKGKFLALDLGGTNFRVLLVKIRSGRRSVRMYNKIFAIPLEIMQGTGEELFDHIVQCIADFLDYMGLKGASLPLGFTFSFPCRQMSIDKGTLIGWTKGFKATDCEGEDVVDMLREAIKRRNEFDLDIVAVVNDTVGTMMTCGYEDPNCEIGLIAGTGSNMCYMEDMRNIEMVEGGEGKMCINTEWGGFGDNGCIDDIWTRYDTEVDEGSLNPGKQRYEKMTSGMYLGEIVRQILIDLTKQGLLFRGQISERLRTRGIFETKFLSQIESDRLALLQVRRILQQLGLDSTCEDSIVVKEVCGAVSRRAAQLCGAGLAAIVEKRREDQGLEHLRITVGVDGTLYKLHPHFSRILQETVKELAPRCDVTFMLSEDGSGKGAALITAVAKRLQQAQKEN
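Assay system – recombinant HKDC1 (HK5) hexokinase enzyme, produced in-house · Input – HKDC1 at 5 µg/mL · Reagent – glucose plus 1 mM ATP as hexokinase substrates · Timing – 90 min reaction incubation at room temperature, dark · Measured by – G6PDH/diaphorase-coupled fluorescence, 1 mM NADP, 100 µM resazurin, 525/613 nm · Benchmarks – DMSO-enzyme wells negative, buffer-substituted wells positive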
TDP2 absorb: TDP2 (human) inhibition, absorbance primary screen; actives 0.34% (n = 370,000); inhibition, % at 12.8 µM; O95551; recombinant TDP2, T5PNP hydrolysis, p-nitrophenol absorbance 415 nm;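 active means inhibition above the mean of all tested compounds plus 3 SD, set per campaign, cut at about 25% in these data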;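 further: 0% = DMSO with enzyme and 100% = buffer with substrate but no TDP2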
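Assay system: Recombinant human TDP2 | Quantity: 120 nM TDP2 per well | Incubation: 2 h at 37 °C | Signal: Epi absorbance | Evaluation: Percent inhibition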
PAD4 inh: blocks human protein arginine deiminase 4; Q9UM07; recombinant PAD4, RCA probe fluorescence polarization; inhibition, % at 6.36 µM; actives 0.41% (n = 330,000); AID 485272;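 active means percent inhibition above a cutoff equal to the mean of all tested compounds plus 3 SD, cut at about 15% in these data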;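 further: 0% = PAD4 with RCA probe and DMSO and 100% = probe without PAD4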
GSTO1 counter: blocks human GSTO1 in RBBP9 counter-screen; actives 1.1% (n = 300,000); inhibition, % at 5.96 µM; recombinant GSTO1, activity-based probe fluorescence polarization;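 active means inhibition above the campaign mean inhibition plus 3 SD, cut at about 35% in these data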;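 further: 0% = GSTO1-1 with DMSO and 100% = wells lacking GSTO1-1 enzyme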
UCH37 reconfirm: reconfirmed inhibitor of human deubiquitinase UCH37; inhibition, % at 20 µM; actives 27% (n = 480); Proteasome-bound UCH37, Ub-AMC cleavage fluorescence; shares compounds with UCH37 inh; AID 624100;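 active means average inhibition over replicates above about 50%, so the earlier screening hit is confirmed, limit read from the data; inactive means the rest, counted as false positives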;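 further: based on cleavage rate fitted by regression over a 30 min kinetic read; 0% = proteasome plus Ub-AMC and 100% = Ub-AMC without proteasome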
Active calls of the source: *; x = not tested or not shown. Hits are enriched below; roughly 1.6% of the tested compounds scored in any of these assays.

SMILES	UCH37 inh	CTSL1 counter	HKDC1 inhibitor	TDP2 absorb	PAD4 inh	GSTO1 counter	UCH37 reconfirm
CCc1cc(C(=O)NN=Cc2ccc(O)cc2O)c2ccccc2n1	2.5	x	x	x	x	x	x
CC(C)c1ccc(C(CC(=O)O)N2Cc3ccccc3C2=O)cc1 (centres undefined)	61.6*	-8.3	1.9	-12.4	1.3	-5.3	80.5*
C=CCOc1ccc(C2/C(=C(/O)c3ccc(OC)cc3)C(=O)C(=O)N2CCN2CCNCC2)cc1 (centres undefined)	55.2*	-2.5	-3.8	-11.3	0.5	-1.7	7.3
COc1ccc(C(C)=NO)cc1OC	0.1	x	x	x	x	x	x
CCCN1C=CC(=CC=C(C#N)C#N)C=C1	38.2*	6.9	2.5	-18.2	-5.5	3.4	25.6
COc1cc(/C=C2\SC(N)=NC2=O)ccc1OCC(=O)Nc1ccc(C)cc1	1.4	1.1	1.7	3.4	-3.8	7.7	x
N#CCCN(C(=O)COC(=O)c1nc(Cl)ccc1Cl)c1ccccc1	2.4	-7.1	-4.7	5.0	-5.9	-3.4	x
Cc1cc(N=Nc2ccccc2C(=O)O)c(C)c(C)c1O	25.4*	7.2	9.7	13.2	-15.6	-28.9	39.1
COc1cc(/C=C(\C#N)c2nc3ccccc3s2)cc([N+](=O)[O-])c1O	26.3*	x	20.4	-5.8	x	x	53.0*
CNC(=S)N/N=C/c1ccc(-c2ccc(C(=O)O)cc2)o1	x	9.1	-5.7	2.4	-0.8	7.7	x
CCOC(=O)N1CCc2[nH]c3ccc(C)cc3c2C1	1.7	-3.3	6.1	20.6	0.9	8.2	x
COc1cc(/C=C(\NC(=O)c2ccccc2)C(=O)Nc2cccc(O)c2)c([N+](=O)[O-])cc1OC	51.2*	3.7	-5.8	0.6	-2.3	17.8	5.0
N=C1/C(=C/c2ccc(-c3cccc(C(=O)O)c3)o2)C(=O)N=C2SC=C(c3ccccc3)N12	25.8*	5.9	19.6	4.1	-12.4	-23.5	66.4*
CC1CCCC(C)N1C(=O)COC(=O)c1ccc(S(=O)(=O)N(C)c2ccccc2)cc1 (centres undefined)	-0.4	x	-2.3	-1.8	-6.5	x	x
N#C/C(=C\c1ccc(N2CCOCC2)o1)C(=O)NC1CCCCC1	29.6*	9.7	6.4	-0.1	-3.4	1.2	20.2
COCCNC(=O)/C(C#N)=C/c1ccc(-c2ccc(OC)cc2[N+](=O)[O-])o1	51.9*	6.2	0.8	-1.6	-7.7	15.4	30.3
Cc1ccc(S(=O)(=O)CCC(=O)N(CCCN2CCOCC2)c2nc3ccccc3s2)cc1	4.9	8.4	-0.6	0.5	-2.0	-3.2	x
COc1ccc(C=NNc2nc(N3CCCC3)nc(N3CCCC3)n2)c(OC)c1OC	5.8	x	x	x	x	x	x
FC(F)(F)C1=Nc2cccc3cccc(c23)N1	56.9*	x	30.1	6.2	x	x	4.5
CCOC(=O)C1=CC[C@@H](c2ccccc2Cl)N(S(=O)(=O)c2ccc(C)cc2)[C@H]1C(=O)OCC	38.0*	x	-0.5	-14.2	-1.1	x	-8.6
Cc1ccc(NC2C(=O)NC(=O)NC2=O)cc1	79.6*	x	-12.6	4.5	x	x	-1.9
Cc1ccccc1-n1c(=O)cc(N2CCc3ccccc3C2)[nH]c1=O	27.2*	0.3	2.2	-1.9	-2.1	-4.0	31.8
COc1cc(-c2[nH]nc3c2C(c2ccoc2)C(C#N)=C(N)O3)cc(OC)c1OC (centres undefined)	1.6	0.8	-0.6	22.9	11.2	7.3	x
Cc1ccc(-n2c(=O)cc(N3CCc4ccccc4C3)[nH]c2=O)cc1	34.3*	2.2	-3.6	-1.3	0.3	-6.5	31.7
O=c1[nH]c(/C=C\c2ccc(O)cc2)nc(O)c1[N+](=O)[O-]	18.1	8.2	8.5	3.5	0.5	8.5	x
SMILES	UCH37 inh	CTSL1 counter	HKDC1 inhibitor	TDP2 absorb	PAD4 inh	GSTO1 counter	UCH37 reconfirm
CCCC1=C(C(=O)OCC)C(c2ccc(OC)c(C)c2OC)C(C#N)=C(N)O1 (centres undefined)	30.8*	-2.6	3.6	-0.7	-5.8	9.3	-38.8
N#Cc1ccc(C(CC(=O)O)N2Cc3ccccc3C2=O)cc1 (centres undefined)	5.1	0.0	-6.0	-0.3	-0.8	6.8	x
N#CC1=C(N)NC(SCC(=O)Nc2ccccc2)=C(C#N)C12CCCC2	37.5*	-0.1	1.3	5.7	-5.7	-10.6	33.9
C/C(C=NNC(=O)c1ccncc1)=C/c1ccc(C(C)C)cc1	3.1	x	x	x	x	x	x
O=S(=O)(NCc1ccccc1)c1cccc(S(=O)(=O)N2CCOCC2)c1	1.3	0.0	-5.0	0.3	-1.6	0.9	x
COCc1cc(C)nc(NC2CCCCC2)c1C#N	-196.4	-0.1	0.6	-1.8	-4.1	4.0	x
